Here are results for 45 compounds from ChEMBL document CHEMBL1140903, “Reactions of functionalized sulfonamides: application to lowering the lipophilicity of cytosolic phospholipase A2alpha inhibitors” (J Med Chem, 2009).

The structures appear in SMILES notation.

Test [1] deals with T1, Cytosolic phospholipase A2 (Homo sapiens, UniProt P47712).
T1 sequence (P47712 whole entry): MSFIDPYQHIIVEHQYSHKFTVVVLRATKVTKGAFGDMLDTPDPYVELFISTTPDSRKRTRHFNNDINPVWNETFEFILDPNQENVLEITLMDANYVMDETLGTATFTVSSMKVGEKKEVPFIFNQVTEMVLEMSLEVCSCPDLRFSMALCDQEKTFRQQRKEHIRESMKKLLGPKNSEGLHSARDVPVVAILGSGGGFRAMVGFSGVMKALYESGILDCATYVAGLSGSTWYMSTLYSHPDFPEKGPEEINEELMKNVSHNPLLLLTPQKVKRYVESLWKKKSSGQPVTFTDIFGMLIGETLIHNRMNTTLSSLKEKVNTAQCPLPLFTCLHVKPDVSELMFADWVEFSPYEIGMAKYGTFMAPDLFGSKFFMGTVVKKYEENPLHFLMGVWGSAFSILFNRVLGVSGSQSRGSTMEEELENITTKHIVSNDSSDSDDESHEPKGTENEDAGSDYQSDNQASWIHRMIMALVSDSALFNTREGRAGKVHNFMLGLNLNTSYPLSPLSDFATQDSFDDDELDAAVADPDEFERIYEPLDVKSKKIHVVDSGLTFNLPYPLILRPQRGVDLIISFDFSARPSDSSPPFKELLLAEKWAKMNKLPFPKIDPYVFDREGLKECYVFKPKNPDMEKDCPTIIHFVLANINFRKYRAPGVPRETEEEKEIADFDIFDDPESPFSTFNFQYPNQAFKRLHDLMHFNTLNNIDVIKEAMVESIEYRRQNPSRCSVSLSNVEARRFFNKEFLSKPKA
In words: Inhibition of human cytosolic PLA2alpha by GLU micelle assay. A digest of the protocol:
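Purified human cPLA2α with the substrate 7-hydroxycoumarinyl-γ-linolenate (GLU), presented in micelles containing a high concentration of detergent and lipid. IC50 is taken from at least two runs, each run the mean of duplicate assays.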

The next test concerns Blood. In words: Inhibition of A23187-induced TBX2 release in Sprague-Dawley rat whole blood. Type of test: functional, tissue-based. A digest of the protocol: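 Rat whole blood is stimulated with calcium ionophore A23187, and thromboxane B2 is the read-out (cPLA2α- and COX-1-dependent). IC50 is taken from at least two runs, each run the mean of triplicate assays.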

In the case of `O=C(O)c1ccc(OCCc2c(CCNS(=O)(=O)CCn3cncn3)n(C(c3ccccc3)c3ccccc3)c3ccc(Cl)cc23)cc1`, the values for the IC50 (in test [1]; in the test on Blood) were 0.41 µM and 1.5 µM, respectively.
Consider `CCN(CC)Cc1ccccc1CS(=O)(=O)NCCc1c(CCCc2ccc(C(=O)O)cc2)c2cc(Cl)ccc2n1C(c1ccccc1)c1ccccc1`, for which the IC50 (in general, the concentration that gives 50% inhibition) in test [1] was found to be 0.03 µM; in the test with Blood it was 0.037 µM.
On the same counts, the results for `Cc1ccccc1CS(=O)(=O)NCCc1c(CCCc2ccc(C(=O)O)cc2)c2cc(Cl)ccc2n1C(c1ccccc1)c1ccccc1` are 0.026 µM and 0.025 µM.
In turn, `CC1CCCC(C)N1CCS(=O)(=O)NCCc1c(CCCc2ccc(C(=O)O)cc2)c2cc(Cl)ccc2n1C(c1ccccc1)c1ccccc1` (stereo not drawn) gave an IC50 with Blood of 0.05 µM.
On the same count and under the same terms, under `O=C(O)c1ccc(OCCc2c(CCNS(=O)(=O)CCN3CCSC3)n(C(c3ccccc3)c3ccccc3)c3ccc(Cl)cc23)cc1` stands 0.32 µM.
In the case of `O=C(O)c1ccc(OCCc2c(CCNS(=O)(=O)CCN3CCCCC3)n(C(c3ccccc3)c3ccccc3)c3ccc(Cl)cc23)cc1`, the IC50 worked out at 0.36 µM in test [1] and 0.14 µM in the test with Blood.
On to `COc1ccc(OC)c(SCS(=O)(=O)NCCc2c(CCOc3ccc(C(=O)O)cc3)c3cc(Cl)ccc3n2C(c2ccccc2)c2ccccc2)c1`, for which the results for the half-maximal inhibitory concentration (IC50) (in test [1]; with Blood) were 0.33 µM and 0.24 µM, respectively.
`O=C(O)c1ccc(CCCc2c(CCNS(=O)(=O)Cc3ccccc3CN3CCOCC3)n(C(c3ccccc3)c3ccccc3)c3ccc(Cl)cc23)cc1` came in with an IC50 with Blood of 0.02 µM.
For `Cc1cnn(CCS(=O)(=O)NCCc2c(CCOc3ccc(C(=O)O)cc3)c3cc(Cl)ccc3n2C(c2ccccc2)c2ccccc2)c1`, the half-inhibitory concentration (IC50) is 0.76 µM in test [1] and 0.28 µM in the test on Blood.
In the test with Blood, `O=C(O)c1ccc(OCCc2c(CCNS(=O)(=O)Cc3ccccc3)n(C(c3ccccc3)c3ccccc3)c3ccc(Cl)cc23)cc1` displayed a concentration for half-maximal inhibition (IC50) of 0.12 µM.
In the case of `O=C(O)c1ccc(OCCc2c(CCNS(=O)(=O)CCn3ccnn3)n(C(c3ccccc3)c3ccccc3)c3ccc(Cl)cc23)cc1`, the figures for the concentration for half-maximal inhibition (IC50) (in test [1]; in the test on Blood) were 0.5 µM and 0.2 µM, respectively.
The matching figures for `O=C(O)c1ccc(OCCc2c(CCNS(=O)(=O)CCN3CCCC3)n(C(c3ccccc3)c3ccccc3)c3ccc(Cl)cc23)cc1`: 0.35 µM and 0.33 µM.
The matching figures for `O=C(O)c1ccc(CCCc2c(CCNS(=O)(=O)Cc3ccccc3CN3CCNCC3)n(C(c3ccccc3)c3ccccc3)c3ccc(Cl)cc23)cc1`: 0.013 µM and 0.17 µM.
On the same counts, the results for `O=C(O)c1ccc(OCCc2c(CCNS(=O)(=O)CCc3ccccc3)n(C(c3ccccc3)c3ccccc3)c3ccc(Cl)cc23)cc1` are 0.5 µM and 0.63 µM.
For the compound `O=C(O)c1ccc(OCCc2c(CCNS(=O)(=O)CSc3ccc(Cl)cc3Cl)n(C(c3ccccc3)c3ccccc3)c3ccc(Cl)cc23)cc1`, the IC50 in test [1] was 0.3 µM; with Blood, 0.08 µM.
Turning to `O=C(O)c1ccc(OCCc2c(CCNS(=O)(=O)CCn3ccnc3)n(C(c3ccccc3)c3ccccc3)c3ccc(Cl)cc23)cc1`, in the test with Blood, the IC50 is 5.8 µM.
Take `C[C@@H]1COC[C@H](C)N1CCS(=O)(=O)NCCc1c(CCOc2ccc(C(=O)O)cc2)c2cc(Cl)ccc2n1C(c1ccccc1)c1ccccc1`: the half-maximal inhibitory concentration (IC50) is 0.45 µM in test [1] and 0.34 µM in the test on Blood.
Turning to `CC1CN(CCS(=O)(=O)NCCc2c(CCOc3ccc(C(=O)O)cc3)c3cc(Cl)ccc3n2C(c2ccccc2)c2ccccc2)CC(C)N1` (stereo not drawn), the IC50 in the test on Blood is over 10 µM.
Turning to `O=C(O)c1ccc(OCCc2c(CCNS(=O)(=O)CCN3CCNC3=S)n(C(c3ccccc3)c3ccccc3)c3ccc(Cl)cc23)cc1`, the values for the IC50 (in test [1]; in the test with Blood) were 0.75 µM and 5 µM, respectively.
On the same counts, the results for `CC1CCN(CCS(=O)(=O)NCCc2c(CCOc3ccc(C(=O)O)cc3)c3cc(Cl)ccc3n2C(c2ccccc2)c2ccccc2)CC1` are 0.22 µM and 0.2 µM.
The matching figures for `O=Cc1ccccc1CS(=O)(=O)NCCc1c(CCCc2ccc(C(=O)O)cc2)c2cc(Cl)ccc2n1C(c1ccccc1)c1ccccc1`: 0.2 µM and 0.05 µM.
In the test on Blood, `O=C(O)c1ccc(CCCc2c(CCNS(=O)(=O)Cc3ccccc3CO)n(C(c3ccccc3)c3ccccc3)c3ccc(Cl)cc23)cc1` displayed an IC50 of 0.028 µM.
As for `O=C(O)c1ccc(OCCc2c(CCNS(=O)(=O)CSc3cc(Cl)cc(Cl)c3)n(C(c3ccccc3)c3ccccc3)c3ccc(Cl)cc23)cc1`, the IC50 in test [1] amounted to 0.2 µM; with Blood, 0.14 µM.
In the test on Blood, `CN(C)C1CCN(CCS(=O)(=O)NCCc2c(CCOc3ccc(C(=O)O)cc3)c3cc(Cl)ccc3n2C(c2ccccc2)c2ccccc2)C1` (stereo not drawn) showed an IC50 of over 1.25 µM.
Consider `O=C(O)c1ccc(OCCc2c(CCNS(=O)(=O)CSc3ccc(F)c(Cl)c3)n(C(c3ccccc3)c3ccccc3)c3ccc(Cl)cc23)cc1`, for which the IC50 turned out to be 0.17 µM in test [1] and 0.07 µM in the test on Blood.
Take `CC(=O)N1CCN(CCS(=O)(=O)NCCc2c(CCOc3ccc(C(=O)O)cc3)c3cc(Cl)ccc3n2C(c2ccccc2)c2ccccc2)CC1`: half-maximal inhibition with Blood (IC50) was put at 0.24 µM.
With `O=C(O)c1ccc(OCCc2c(CCNS(=O)(=O)CCN3CCC(O)CC3)n(C(c3ccccc3)c3ccccc3)c3ccc(Cl)cc23)cc1`, the IC50 in test [1] was 0.35 µM; with Blood, 1.3 µM.
On the same counts, the results for `Cc1cc(C)n(CCS(=O)(=O)NCCc2c(CCCc3ccc(C(=O)O)cc3)c3cc(Cl)ccc3n2C(c2ccccc2)c2ccccc2)n1` are 0.3 µM and 0.11 µM.
The matching figures for `CC(=O)N1CCN(Cc2ccccc2CS(=O)(=O)NCCc2c(CCCc3ccc(C(=O)O)cc3)c3cc(Cl)ccc3n2C(c2ccccc2)c2ccccc2)CC1`: 0.006 µM and 0.034 µM.
Consider `C[C@@H]1CCC[C@H](C)N1CCS(=O)(=O)NCCc1c(CCOc2ccc(C(=O)O)cc2)c2cc(Cl)ccc2n1C(c1ccccc1)c1ccccc1`, for which the figures for the concentration for half-maximal inhibition (IC50) (in test [1]; in the test with Blood) were 0.25 µM and 0.1 µM, respectively.
Consider `Cc1cccc(C)c1CS(=O)(=O)NCCc1c(CCCc2ccc(C(=O)O)cc2)c2cc(Cl)ccc2n1C(c1ccccc1)c1ccccc1`, for which the 50% inhibitory concentration (IC50) in test [1] came out at 0.01 µM; in the test on Blood it was 0.03 µM.
The matching figures for `COc1ccccc1S(=O)(=O)NCCc1c(CCCc2ccc(C(=O)O)cc2)c2cc(Cl)ccc2n1C(c1ccccc1)c1ccccc1`: 0.1 µM and 0.2 µM.
As to `O=C(O)c1ccc(OCCc2c(CCNS(=O)(=O)CCn3cccn3)n(C(c3ccccc3)c3ccccc3)c3ccc(Cl)cc23)cc1`, in the test on Blood, the IC50 stood at 0.54 µM.
On the same count and under the same terms, to `CC1C(=O)NCCN1CCS(=O)(=O)NCCc1c(CCOc2ccc(C(=O)O)cc2)c2cc(Cl)ccc2n1C(c1ccccc1)c1ccccc1` (stereo not drawn) belongs 0.48 µM.
As to `Cc1cccc(C)c1SCS(=O)(=O)NCCc1c(CCOc2ccc(C(=O)O)cc2)c2cc(Cl)ccc2n1C(c1ccccc1)c1ccccc1`, the concentration for half-maximal inhibition (IC50) in test [1] is 0.33 µM; in the test with Blood, 0.3 µM.
On the same counts, the results for `O=C(O)c1ccc(OCCc2c(CCNS(=O)(=O)CCN3CCC(O)C3)n(C(c3ccccc3)c3ccccc3)c3ccc(Cl)cc23)cc1` (stereo not drawn) are 0.7 µM and 0.31 µM.
On the same counts, the results for `CC1CCCN(CCS(=O)(=O)NCCc2c(CCOc3ccc(C(=O)O)cc3)c3cc(Cl)ccc3n2C(c2ccccc2)c2ccccc2)C1` (stereo not drawn) are 0.35 µM and 0.2 µM.
On the same counts, the results for `O=C(O)c1ccc(OCCc2c(CCNS(=O)(=O)CCN3CCN(c4ccccn4)CC3)n(C(c3ccccc3)c3ccccc3)c3ccc(Cl)cc23)cc1` are 0.29 µM and 0.21 µM.
Take `O=C(O)c1ccc(OCCc2c(CCNS(=O)(=O)CSc3c(Cl)cccc3Cl)n(C(c3ccccc3)c3ccccc3)c3ccc(Cl)cc23)cc1`: the IC50 in test [1] amounted to 0.6 µM; with Blood, 0.16 µM.
The matching figures for `O=C(O)c1ccc(OCCc2c(CCNS(=O)(=O)CCN3CC4CC3CO4)n(C(c3ccccc3)c3ccccc3)c3ccc(Cl)cc23)cc1` (stereo not drawn): 0.25 µM and 0.4 µM.
With `Cc1ccn(CCS(=O)(=O)NCCc2c(CCOc3ccc(C(=O)O)cc3)c3cc(Cl)ccc3n2C(c2ccccc2)c2ccccc2)n1`, the IC50 was determined as 0.51 µM in test [1] and 0.2 µM with Blood.
The matching figures for `CC1CCCN1CCS(=O)(=O)NCCc1c(CCOc2ccc(C(=O)O)cc2)c2cc(Cl)ccc2n1C(c1ccccc1)c1ccccc1` (stereo not drawn): 0.22 µM and 0.077 µM.
The matching figures for `O=C(O)c1ccc(OCCc2c(CCNS(=O)(=O)CSc3ccccc3Cl)n(C(c3ccccc3)c3ccccc3)c3ccc(Cl)cc23)cc1`: 0.15 µM and 0.09 µM.
In turn, `O=C(O)c1ccc(OCCc2c(CCNS(=O)(=O)Cc3ccc(Cl)c(Cl)c3)n(C(c3ccccc3)c3ccccc3)c3ccc(Cl)cc23)cc1` [ECOPLADIB] showed a half-inhibitory concentration (IC50) in the test on Blood of 0.11 µM.
`COC[C@@H]1CCCN1CCS(=O)(=O)NCCc1c(CCOc2ccc(C(=O)O)cc2)c2cc(Cl)ccc2n1C(c1ccccc1)c1ccccc1`: the 50% inhibitory concentration (IC50) was 0.25 µM in test [1] and 0.33 µM with Blood.
